This is an account of results in ChEMBL document CHEMBL1811860, “Synthesis and inhibitory activity of sialic acid derivatives targeted at viral sialate-O-acetylesterases” (Eur J Med Chem, 2011).

The nature of assay [1]: Inhibition of influenza C virus 9-SOAE assessed as inhibition of hydrolysis of pNPA. The gist of the method: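 Esterase came from whole virions purified by ultracentrifugation through a 20% sucrose cushion (1.5 h, 4 °C) and resuspended in PBS pH 7.4. Enzyme was preincubated with sialoside for 30 min at room temperature. pNPA (10 µl of 100 mM acetonitrile stock) was then added in PBS pH 7.4 to 1 ml, and A400 was monitored. Read-out was % inhibition of pNPA hydrolysis.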

Assay [2] can be described thus: Inhibition of recombinant influenza C virus C/Cal/78 GFP-tagged 9-SOAE expressed in Sf9 cells assessed as inhibition of Neu5,9Ac2 hydrolysis at 1 mM by fluorimetric HPLC analysis. The gist of the method:
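Baculovirus/Sf9-expressed EGFP fusion (10 mU) was preincubated with 1 mM sialoside in PBS pH 7.4 for 30 min at room temperature. Free O-acetylated sialic acid or bovine submandibular mucin (10 µg) was then added and incubated at 37 °C for 20–240 min. Mucin samples were hydrolysed in 2 M propionic acid (80 °C, 2 h). Sialic acids were analysed by reverse-phase HPLC with fluorimetric detection.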

Assay [3] in a line: Inhibition of recombinant influenza C virus C/Cal/78 GFP-tagged 9-SOAE expressed in Sf9 cells assessed as inhibition of hydrolysis of pNPA at 1 mM. The essentials:
(§1)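 EGFP-fused haemagglutinin-esterase was made in serum-free Sf9 cultures via recombinant baculovirus and recovered from supernatant by ultracentrifugation (1.5 h, 4 °C). It was preincubated with sialoside for 30 min at room temperature. pNPA (10 µl of 100 mM acetonitrile stock) was added in PBS pH 7.4 to 1 ml, and A400 was followed. Read-out was % inhibition of pNPA hydrolysis.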

Assay [4] can be described thus: Inhibition of Bovine coronavirus 9-SOAE expressed in Sf9 cells assessed as inhibition of hydrolysis of pNPA at 2 mM.
Assay [5] in a line: Inhibition of Influenza C virus C/JJ/50 9-SOAE expressed in Sf9 cells assessed as inhibition of hydrolysis of pNPA at 1 mM.
The nature of assay [6]: Inhibition of recombinant influenza C virus C/Cal/78 GFP-tagged 9-SOAE expressed in Sf9 cells assessed as inhibition of hydrolysis of pNPA at 5 mM. The gist of the method: as §1
Assay [7] is described as follows: Inhibition of recombinant influenza C virus C/Cal/78 GFP-tagged 9-SOAE expressed in Sf9 cells assessed as inhibition of hydrolysis of pNPA at 0.5 mM. The gist of the method: as §1
Assay [8] in a line: Inhibition of recombinant influenza C virus C/Cal/78 GFP-tagged 9-SOAE expressed in Sf9 cells assessed as inhibition of hydrolysis of pNPA at 2 mM. The gist of the method:
as §1

Assay [9] in a line: Inhibition of Bovine coronavirus […] assessed as inhibition of hydrolysis of pNPA at 1 mM. The conditions noted are these: Sf9.
Assay [10] in a line: Inhibition of Bovine coronavirus 9-SOAE expressed in Sf9 cells assessed as inhibition of hydrolysis of pNPA at 0.5 mM.
The nature of assay [11]: Inhibition of SDAV GFP-tagged 9-SOAE expressed in Sf9 cells assessed as inhibition of hydrolysis of pNPA at 0.1 mM. As to conditions: Rat sialodacryoadenitis coronavirus. The gist of the method: as §1
Assay [12] is described as follows: Inhibition of SDAV GFP-tagged 9-SOAE expressed in Sf9 cells assessed as inhibition of hydrolysis of pNPA at 5 mM. As to conditions: Rat sialodacryoadenitis coronavirus. The gist of the method: as §1
A short description of assay [13]: Inhibition of SDAV GFP-tagged 9-SOAE expressed in Sf9 cells assessed as inhibition of hydrolysis of pNPA at 0.5 mM. The conditions noted are these: Rat sialodacryoadenitis coronavirus. The gist of the method:
as §1

Assay [14] is described as follows: Inhibition of SDAV GFP-tagged 9-SOAE expressed in Sf9 cells assessed as inhibition of hydrolysis of pNPA at 1 mM. The conditions noted are these: Rat sialodacryoadenitis coronavirus. The gist of the method:
as §1

Assay [15] in a line: Inhibition of MHV S 4-SOAE expressed in Sf9 cells assessed as inhibition of hydrolysis of pNPA at 0.1 mM. As to conditions: Murine coronavirus.
Assay [16] is described as follows: Inhibition of MHV S 4-SOAE expressed in Sf9 cells assessed as inhibition of hydrolysis of pNPA at 5 mM. The conditions noted are these: Murine coronavirus.
Assay [17] can be described thus: Inhibition of MHV S 4-SOAE expressed in Sf9 cells assessed as inhibition of hydrolysis of pNPA at 0.5 mM. The conditions noted are these: Murine coronavirus.
Assay [18] is described as follows: Inhibition of MHV S 4-SOAE expressed in Sf9 cells assessed as inhibition of hydrolysis of pNPA at 1 mM. As to conditions: Murine coronavirus.

pKi: −log10 of the molar value.

What is called pKi is −log10 of the Ki, conventionally taken in molar units. On to “((2S,4S,5R,6R)-5-acetamido-6-((1R,2R)-3-acetamido-1,2-dihydroxypropyl)-2-carboxy-4-hydroxytetrahydro-2H-pyran-2-ylthio)(methyl)mercury”, for which, in assay [1], the pKi is 2.38.
Usually inhibition stands for the share of the control response that was lost under treatment. On to `C=CCO[C@]1(C(=O)O)C[C@H](O)[C@@H](NC(C)=O)[C@H]([C@H](O)[C@H](O)COC)O1`, for which the inhibition was 10% in [2]; 22.4% in assay [3]; less than 0% in assay [4]; 8.63% in [5]; 85.8% in assay [6]; 22.9% in assay [7]. The values for the inhibition in [8], in assay [9] and in [10] were 33%, 9% and 2.86%, respectively.
In the case of `C=CCO[C@]1(C(=O)O)C[C@H](OC)[C@@H](NC(C)=O)[C@H]([C@H](O)[C@H](O)CO)O1`, the inhibition turned out to be 2.13% in assay [11]; 8.73% in [12]; 2.56% in assay [13]; 0.51% in assay [14]; 4% in assay [15]; 7.73% in [16]. Also, the values for the inhibition in assay [17] and in assay [18] were 0% and 8.31%, respectively.
